Laboratory results published in ChEMBL document CHEMBL1134472, “Synthesis and NMR-driven conformational analysis of taxol analogues conformationally constrained on the C13 side chain” (2001).
Active and inactive are the calls of the source. No cut-off for these calls is given here.

What was measured:
MCF7 = assay: Cytotoxicity against MCF-7 cells with reference to taxol; type: functional; settings: Homo sapiens
How it was run: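 Result is the test compound's ED50 in MCF7 cells divided by the paclitaxel ED50 from the same cytotoxicity assay.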

[1] = target: Tubulin alpha chain (Sus scrofa) (UniProt P02550); assay: Tubulin binding with reference to taxol was determined by tubulin assembly assay
Chain of Tubulin alpha chain (Sus scrofa) (P02550 whole entry, looked up): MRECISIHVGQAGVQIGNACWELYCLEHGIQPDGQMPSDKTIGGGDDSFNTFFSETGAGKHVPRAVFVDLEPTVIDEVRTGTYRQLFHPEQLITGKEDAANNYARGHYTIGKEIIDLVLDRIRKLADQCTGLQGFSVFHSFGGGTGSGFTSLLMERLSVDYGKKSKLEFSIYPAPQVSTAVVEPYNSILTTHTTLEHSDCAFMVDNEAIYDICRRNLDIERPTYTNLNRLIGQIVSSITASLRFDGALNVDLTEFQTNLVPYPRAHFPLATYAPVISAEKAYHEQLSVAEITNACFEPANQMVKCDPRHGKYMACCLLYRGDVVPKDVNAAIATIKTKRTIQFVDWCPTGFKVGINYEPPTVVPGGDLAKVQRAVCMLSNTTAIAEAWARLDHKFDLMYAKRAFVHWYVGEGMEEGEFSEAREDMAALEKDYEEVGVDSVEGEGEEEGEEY
How it was run: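 Activity is the ED50 in a tubulin assembly assay, given as a ratio to the paclitaxel ED50 from the same assay.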

Row | Structure (SMILES) | ED50 [1] | ED50/ED50(Taxol) (dimensionless ratio) [1] | ED50/ED50(Taxol) (MCF7) [dimensionless ratio]
1 | CC(=O)O[C@H]1C(=O)[C@@]2(C)[C@H]([C@H](OC(=O)c3ccccc3)[C@]3(O)C[C@H](OC(=O)[C@H](O)[C@@H](NC(=O)c4ccccc4)c4ccccc4)C(C)=C1C3(C)C)[C@]1(OC(C)=O)CO[C@@H]1C[C@@H]2O [PACLITAXEL] |  |  | 4
2 | CC(=O)O[C@H]1C(=O)[C@@]2(C)[C@H]([C@H](OC(=O)c3ccccc3)[C@]3(O)CC(OC(=O)[C@@]4(O)CCc5ccccc5[C@@H]4NC(=O)c4ccccc4)C(C)=C1C3(C)C)[C@]1(OC(C)=O)CO[C@@H]1C[C@@H]2O (stereo not given in full) |  | 42 | 333

Second part, led by results:

Row | ED50 [1] | ED50/ED50(Taxol) (dimensionless ratio) [1] | Structure (SMILES) | ED50/ED50(Taxol) (MCF7) [dimensionless ratio]
3 | inactive |  | CC(=O)O[C@H]1C(=O)[C@@]2(C)[C@H]([C@H](OC(=O)c3ccccc3)[C@]3(O)CC(OC(=O)[C@]4(O)Cc5ccccc5[C@@H]4NC(=O)c4ccccc4)C(C)=C1C3(C)C)[C@]1(OC(C)=O)CO[C@@H]1C[C@@H]2O (stereo not given in full) | 1600
4 |  | 30 | CC(=O)O[C@@]12CO[C@@H]1C[C@H](O)[C@@]1(C)C(=O)[C@H](O)C3=C(C)C(OC(=O)[C@@]4(O)CCc5ccccc5[C@@H]4NC(=O)OC(C)(C)C)C[C@@](O)([C@@H](OC(=O)c4ccccc4)[C@H]21)C3(C)C (stereo not given in full) | 239
5 |  | 4 | CC(=O)O[C@H]1C(=O)[C@@]2(C)[C@H]([C@H](OC(=O)c3ccccc3)[C@]3(O)CC(OC(=O)[C@@]4(O)Cc5ccccc5[C@@H]4NC(=O)c4ccccc4)C(C)=C1C3(C)C)[C@]1(OC(C)=O)CO[C@@H]1C[C@@H]2O (stereo not given in full) | 9
6 |  | 7 | CC(=O)O[C@@]12CO[C@@H]1C[C@H](O)[C@@]1(C)C(=O)[C@H](O)C3=C(C)C(OC(=O)[C@@]4(O)Cc5ccccc5[C@@H]4NC(=O)OC(C)(C)C)C[C@@](O)([C@@H](OC(=O)c4ccccc4)[C@H]21)C3(C)C (stereo not given in full) | 
